Hits are enriched below; roughly 4.1% of the tested compounds scored in any of these assays.
KCNK9 inh – human KCNK9 channel inhibition; HEK293 KCNK9, FluxOR thallium flux fluorescence; hits give low values; B-score at 10 µM; 310,000 tested, 1.2% active;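 active means ratio B-score over 3 SD below the library mean, with starting fluorescence within 5 SD of its mean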;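 further: negative B-score means less thallium flux so channel inhibition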
KCC2 mod – KCC2 (human) Cl- transport modulation; B-score of Tl+ flux slope (higher = more flux/activation; lower = inhibition) at 10 µM; 190,000 tested, 2.2% active; KCC2 cells, thallium flux FluoZin-2 fluorescence;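 active means thallium flux slope and its plate-corrected score both differing from the plate sample mean at a set confidence after two filtering rounds, in either direction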;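 further: slope of fluorescence scaled to starting intensity during 10 to 20 s after thallium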
hERG protect – shields human hERG channel from block by proarrhythmic agents. Q12809. CHO-hERG, FluxOR thallium flux, dofetilide IC70 present. activation (rescue from dofetilide block), less the hit threshold, % at 10 µM. 310,000 tested, 0.51% active. AID 1511;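 active means activation above the mean of controls blocked by dofetilide plus 5 SD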;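 further: thallium influx through hERG after potassium depolarization seen as dye fluorescence rise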
Target sequence (Q12809 whole entry, looked up): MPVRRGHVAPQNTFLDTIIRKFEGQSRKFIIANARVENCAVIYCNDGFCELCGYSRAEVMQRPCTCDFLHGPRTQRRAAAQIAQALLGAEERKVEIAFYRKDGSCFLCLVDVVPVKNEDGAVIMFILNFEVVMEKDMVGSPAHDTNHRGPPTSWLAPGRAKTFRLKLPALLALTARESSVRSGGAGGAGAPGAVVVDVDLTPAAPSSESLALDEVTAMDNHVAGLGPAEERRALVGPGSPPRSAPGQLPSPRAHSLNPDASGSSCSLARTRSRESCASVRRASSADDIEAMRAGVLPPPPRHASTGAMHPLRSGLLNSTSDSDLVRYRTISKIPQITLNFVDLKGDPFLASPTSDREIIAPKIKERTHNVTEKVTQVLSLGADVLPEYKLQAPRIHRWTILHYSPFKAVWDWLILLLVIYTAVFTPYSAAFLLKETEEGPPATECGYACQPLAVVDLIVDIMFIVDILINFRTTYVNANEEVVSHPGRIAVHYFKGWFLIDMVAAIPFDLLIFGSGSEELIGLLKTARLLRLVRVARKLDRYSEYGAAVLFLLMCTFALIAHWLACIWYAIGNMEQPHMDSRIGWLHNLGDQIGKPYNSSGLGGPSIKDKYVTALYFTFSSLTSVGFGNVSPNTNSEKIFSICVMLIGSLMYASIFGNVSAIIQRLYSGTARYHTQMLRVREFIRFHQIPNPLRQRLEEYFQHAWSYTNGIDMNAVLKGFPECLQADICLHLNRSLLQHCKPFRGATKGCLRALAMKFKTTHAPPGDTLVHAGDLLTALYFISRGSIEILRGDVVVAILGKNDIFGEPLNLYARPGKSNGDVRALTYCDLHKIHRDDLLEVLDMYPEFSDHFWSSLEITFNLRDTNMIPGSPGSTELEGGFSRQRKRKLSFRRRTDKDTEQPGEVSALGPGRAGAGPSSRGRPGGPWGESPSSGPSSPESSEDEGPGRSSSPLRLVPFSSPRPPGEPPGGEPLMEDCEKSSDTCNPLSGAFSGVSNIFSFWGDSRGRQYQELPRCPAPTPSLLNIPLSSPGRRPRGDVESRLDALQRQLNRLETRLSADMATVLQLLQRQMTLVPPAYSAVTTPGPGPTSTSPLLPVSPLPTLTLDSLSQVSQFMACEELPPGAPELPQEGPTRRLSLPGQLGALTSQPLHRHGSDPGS
KCNQ1 block – blocks the human KCNQ1 potassium channel; P51787; CHO-K1 KCNQ1, FluxOR thallium flux fluorescence; hits give high values; B-score at 10 µM; 310,000 tested, 1.3% active;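 active means compounds whose thallium flux B-score, printed positive for inhibition, exceeds three library SD while starting fluorescence stays within three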;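 further: channel opened by potassium depolarization with thallium stimulus after 20 min compound exposure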
KCNQ1 pot – potentiators or activators of human KCNQ1 potassium channel. P51787. CHO-K1 KCNQ1, thallium flux FluxOR fluorescence; hits give high values. B-score at 10 µM. 310,000 tested, 0.35% active;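 active means fluorescence ratio B-score, a plate-corrected score, at least three library SD, with initial intensity B-score within 5 SD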
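Material: CHO-K1 cells stably expressing KCNQ1. Medium: assay buffer for compound exposure, DMSO matched across wells. Reagent: K+/Tl+ depolarizing stimulus. Compound dosing: single-concentration screen. Times: 37 °C overnight plating, 90-min dark dye load, 20-min compound pretreatment. Technique: FluxOR Tl+ flux fluorescence.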
KCNK3 block – human KCNK3 channel inhibition, primary screen; CHO-KCNK3 thallium flux, FluxOR fluorescence; hits give low values; B-score at 10 µM; 340,000 tested, 0.84% active; AID 602410;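 active means B-score under library mean minus 4 SD, starting fluorescence ratio at most library mean plus 5 SD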;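 further: more negative B-score means stronger inhibition of thallium flux through KCNK3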
KCNK9 inh conf – human KCNK9 inhibitor confirmation; HEK293 KCNK9 cells, FluxOR thallium flux fluorescence; AID 492992; inhibition, % at 10 µM; 4,900 tested, 43% active; shares compounds with KCNK9 inh;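 active means thallium signal inhibited by more than 5 SD of the compound-free buffer control wells, on both duplicate plates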;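 further: 0% = assay buffer control wells without compound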
Kir2-1 spec – tests whether KCNK9 modulators also affect mouse Kir2.1 | shares compounds with KCNK9 inh | Kir2.1 cells, FluxOR thallium flux fluorescence | inhibition, % at 10 µM | 4,900 tested, 4% active | AID 492993;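 active means thallium signal drop more than 5 SD beyond the mean of the no-compound control wells, seen in both duplicate plates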;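 further: signal is fluorescence rise after thallium addition divided by baseline fluorescence; plate controls were assay buffer only for no effect and full block by chlorpromazine control for full effect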
KCNK9 uninduced – second check of KCNK9 modulator effects in non-induced HEK293 cells; shares compounds with KCNK9 inh; FluxOR thallium flux; inhibition, % at 10 µM; 4,900 tested, 40% active;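 active means thallium signal drop beyond 5 SD of the untreated control mean, on both duplicate plates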;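 further: plate controls were buffer only IC0 wells for no effect and SID17386958 at its maximal inhibitory level for full effect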
KCNK3 confirm – confirmation of human KCNK3 two-pore domain potassium channel inhibitors; ratio percent of control, % at 10 µM; CHO-KCNK3 thallium flux, FluxOR fluorescence; 0% buffer, 100% carvedilol maximal block; 2,400 tested, 99% active; shares compounds with KCNK3 block;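 active means ratio percent of control, averaged over triplicates, above buffer control mean plus 5 SD, cut at about 64% in these data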;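 further: ratio is the fluorescence rise from min to max over baseline after thallium stimulus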
KCNK3 uninduced – activity in cells without induced KCNK3 expression; 2,400 tested, 40% active; AID 651747; shares compounds with KCNK3 block; thallium flux ratio (lower = more inhibition) at 10 µM; non-induced KCNK3 parental cells, FluxOR thallium flux; hits give low values;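 active means thallium flux ratio, averaged over three wells, more than 5 SD below the buffer control mean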;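 further: host cells are CHO cells without KCNK3 induction; ratio is peak minus trough fluorescence over baseline then normalized to buffer controls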
Numbers without * were called inactive.

Screening O=C(c1ccco1)N(CCC(c1ccccc1)c1ccco1)Cc1ccc(F)cc1 (centres undefined) returned KCNK9 inh -14*, hERG protect -19, KCNQ1 block inactive, KCNQ1 pot inactive, KCNK3 block -11*, KCNK9 inh conf 66%*, Kir2-1 spec 40%*, KCNK9 uninduced 31%*, KCNK3 confirm 95* and KCNK3 uninduced 0.15*.
`CC1CCCCN1C(=O)CSc1nc2cc3c(cc2c(=O)n1Cc1ccc2c(c1)OCO2)OCO3` (centres undefined) gave KCNK9 inh inactive, KCC2 mod -0.33, hERG protect -18, KCNQ1 block inactive, KCNQ1 pot inactive, KCNK3 block inactive, KCNK9 inh conf inactive, Kir2-1 spec inactive and KCNK9 uninduced 24%*.
Screening Cc1onc(-c2ccccc2)c1C(=O)Nc1sc2c(c1C#N)CCC2 returned KCNK9 inh inactive, KCC2 mod -0.24, hERG protect -12, KCNQ1 block inactive, KCNQ1 pot inactive and KCNK3 block inactive.
Cn1c(C(=O)N2CCCC(C(=O)NCCCSC3CCCCC3)C2)cc2sccc21 (centres undefined) was read as KCNK9 inh inactive, KCC2 mod -0.98, hERG protect -4, KCNQ1 block inactive, KCNQ1 pot inactive, KCNK3 block inactive, KCNK9 inh conf inactive, Kir2-1 spec inactive and KCNK9 uninduced inactive.
For C=CC[n+]1c(-c2ccc(Cl)cc2Cl)csc1Nc1c(C)n(C)n(-c2ccccc2)c1=O the results were KCNK9 inh inactive, KCC2 mod -0.67, hERG protect -20, KCNQ1 block inactive, KCNQ1 pot inactive, KCNK3 block inactive, KCNK9 inh conf inactive, Kir2-1 spec inactive and KCNK9 uninduced inactive.
For Cc1ccc(C(=O)N2CCN(Cc3ccc4c(c3)OCO4)CC2)c(Cl)c1 the results were KCNK9 inh inactive, hERG protect -10, KCNQ1 block inactive, KCNQ1 pot inactive and KCNK3 block inactive.
CC12CCC(C(=O)NCc3ccc4c(c3)OCO4)(C(=O)C1=O)C2(C)C (centres undefined) was read as KCNK9 inh inactive, hERG protect 4, KCNQ1 block inactive, KCNQ1 pot inactive and KCNK3 block inactive.
O=C(NCc1ccccn1)Nc1ccccc1C(F)(F)F was read as KCNK9 inh inactive, hERG protect -13, KCNQ1 block inactive, KCNQ1 pot inactive and KCNK3 block inactive.
Screening COc1ccc(NC(=S)N(Cc2cccnc2)Cc2ccco2)cc1 returned KCNK9 inh inactive, KCC2 mod 0.87, hERG protect -17, KCNQ1 block inactive, KCNQ1 pot inactive and KCNK3 block inactive.
N#Cc1c(-c2ccccc2)c(-c2ccccc2)n(Cc2ccco2)c1NC(=O)c1cccs1 was read as KCNK9 inh -13*, KCC2 mod -0.95, hERG protect -5, KCNQ1 block 6*, KCNQ1 pot inactive, KCNK3 block -13*, KCNK9 inh conf 58%*, Kir2-1 spec inactive, KCNK9 uninduced 42%*, KCNK3 confirm 112* and KCNK3 uninduced inactive.
c1ccc(-c2nc(-c3cccs3)[nH]c2-c2ccccc2)cc1 was read as KCNK9 inh inactive, KCC2 mod 0.032, hERG protect -4, KCNQ1 block inactive, KCNQ1 pot inactive and KCNK3 block inactive.
`CC(C)C(NC(=O)c1c(F)cccc1F)C(=O)N1CCN(S(=O)(=O)c2ccc(F)cc2)CC1` (centres undefined) gave KCNK3 block inactive.
CCOc1ccccc1N1CCN(C(=O)c2cc3cc(OC)ccc3[nH]2)CC1 was read as KCNK9 inh inactive, hERG protect -4, KCNQ1 block inactive, KCNQ1 pot inactive, KCNK3 block inactive, KCNK9 inh conf inactive, Kir2-1 spec inactive and KCNK9 uninduced inactive.
`CC12COC3(C(=O)Nc4ccc5ccccc5c4)CC1CCC32C` (centres undefined) gave KCNK9 inh inactive, KCC2 mod 0.25, hERG protect -1, KCNQ1 block inactive, KCNQ1 pot inactive, KCNK3 block inactive, KCNK9 inh conf inactive, Kir2-1 spec inactive and KCNK9 uninduced inactive.
For CN(CC(=O)Nc1cc(Cl)cc(Cl)c1)Cc1cccs1 the results were KCNK9 inh -14*, hERG protect -4, KCNQ1 block inactive, KCNQ1 pot inactive, KCNK3 block -13*, KCNK9 inh conf 63%*, Kir2-1 spec inactive, KCNK9 uninduced 44%*, KCNK3 confirm 122* and KCNK3 uninduced 0.16*.
Screening Cn1c(N)c(C(=O)CSc2nc3ccccc3c(=O)n2Cc2ccccc2)c(=O)n(C)c1=O returned KCNK9 inh inactive, KCC2 mod 2.4, hERG protect -4, KCNQ1 block inactive, KCNQ1 pot inactive and KCNK3 block inactive.
For CCc1c(C)nc2cc(-c3cc(OC)cc(OC)c3)nn2c1N1CCCC1 the results were KCNK9 inh -11*, KCC2 mod -0.71, hERG protect -4, KCNQ1 block inactive, KCNQ1 pot inactive, KCNK3 block -9.8*, KCNK9 inh conf 58%*, Kir2-1 spec inactive, KCNK9 uninduced 26%*, KCNK3 confirm 100* and KCNK3 uninduced inactive.
Screening CCOC(=O)COc1ccccc1C1Nc2ccccc2C(=O)N1c1cccc(Cl)c1 (centres undefined) returned KCNK9 inh -14*, KCC2 mod 0.0092, hERG protect -1, KCNQ1 block inactive, KCNQ1 pot inactive, KCNK3 block -11*, KCNK9 inh conf 62%*, Kir2-1 spec inactive and KCNK9 uninduced 34%*.
Cc1cccc(C2c3[nH]c4ccccc4c3CCN2Cc2cccn2-c2ncccn2)c1 (centres undefined) was read as KCNK9 inh -8.5*, KCC2 mod 0.28, hERG protect -32, KCNQ1 block inactive, KCNQ1 pot inactive, KCNK3 block -14*, KCNK9 inh conf inactive, Kir2-1 spec inactive, KCNK9 uninduced 32%*, KCNK3 confirm 113* and KCNK3 uninduced inactive.
CCOC(=O)c1c(NC(=O)CSc2nnc(-c3ccc(Cl)cc3)o2)sc2c1CCC2 was read as KCNK9 inh inactive, hERG protect -11, KCNQ1 block inactive, KCNQ1 pot inactive, KCNK3 block inactive, KCNK9 inh conf inactive, Kir2-1 spec inactive and KCNK9 uninduced inactive.
Screening CC1CN(c2cc(-c3ccccc3)c3ccccc3n2)CC(C)O1 (centres undefined) returned KCNK9 inh inactive, KCC2 mod 0.054, hERG protect -7, KCNQ1 block inactive, KCNQ1 pot inactive, KCNK3 block inactive, KCNK9 inh conf inactive, Kir2-1 spec inactive and KCNK9 uninduced inactive.

Screens (PubChem BioAssay)
